The record followed here is ChEMBL document CHEMBL4665666, “Discovery and characterization of trypanocidal cysteine protease inhibitors from the 'malaria box'” (Eur J Med Chem, 2019).

Molecules are shown by their SMILES.

The target of assay [1] is Cruzipain (Trypanosoma cruzi) (UniProt P25779). The assay can be described thus: Inhibition of recombinant Trypanosoma cruzi cruzain at 5 uM using Z-FR-AMC as substrate and measured at 12 sec interval for 5 mins without preincubation by fluorimetric analysis relative to control. In a few lines: (§1)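 Recombinant rhodesain or cruzain (1 nM) in 0.1 M sodium acetate pH 5.5, 0.01% Triton X-100, 1 mM β-mercaptoethanol. Compound at a single concentration, either without or after 10 min enzyme pre-incubation. Inhibition is relative to DMSO, with E-64 as positive control. Done in duplicate (primary screen) or triplicate.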

Assay [2] concerns the target Rhodesain (Trypanosoma brucei rhodesiense) (UniProt Q95PM0). The assay can be described thus: Inhibition of recombinant Trypanosoma brucei rhodesain expressed in Pichia pastoris at 5 uM using Z-FR-AMC as substrate and measured at 12 sec interval for 5 mins without preincubation by fluorimetric analysis relative to control. In a few lines: as §1
Assay [3] concerns the target Cruzipain (Trypanosoma cruzi) (UniProt P25779). The assay can be described thus: Inhibition of recombinant Trypanosoma cruzi cruzain at 5 uM using Z-FR-AMC as substrate preincubated for 10 mins followed by substrate addition and measured at 12 sec interval for 5 mins by fluorimetric analysis relative to control. Conditions: time 15.0 min. A digest of the protocol: as §1

For assay [4], the target named is Rhodesain (Trypanosoma brucei rhodesiense) (UniProt Q95PM0). Description: Inhibition of recombinant Trypanosoma brucei rhodesain expressed in Pichia pastoris at 5 uM using Z-FR-AMC as substrate preincubated for 10 mins followed by substrate addition and measured at 12 sec interval for 5 mins by fluorimetric analysis relative to control. Conditions: time 15.0 min. A digest of the protocol:
as §1

Sequence of Cruzipain (Trypanosoma cruzi) (P25779 123-467 limits assumed): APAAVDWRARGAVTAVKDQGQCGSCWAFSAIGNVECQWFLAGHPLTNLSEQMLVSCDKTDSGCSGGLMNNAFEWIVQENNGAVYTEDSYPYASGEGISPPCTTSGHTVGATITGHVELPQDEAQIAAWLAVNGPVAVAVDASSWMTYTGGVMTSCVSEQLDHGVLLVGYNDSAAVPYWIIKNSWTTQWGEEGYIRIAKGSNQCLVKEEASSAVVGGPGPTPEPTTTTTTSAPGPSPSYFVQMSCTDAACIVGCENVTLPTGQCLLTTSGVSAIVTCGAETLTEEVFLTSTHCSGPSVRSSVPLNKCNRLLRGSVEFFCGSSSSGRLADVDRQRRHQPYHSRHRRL
Sequence of Rhodesain (Trypanosoma brucei rhodesiense) (Q95PM0 1-450): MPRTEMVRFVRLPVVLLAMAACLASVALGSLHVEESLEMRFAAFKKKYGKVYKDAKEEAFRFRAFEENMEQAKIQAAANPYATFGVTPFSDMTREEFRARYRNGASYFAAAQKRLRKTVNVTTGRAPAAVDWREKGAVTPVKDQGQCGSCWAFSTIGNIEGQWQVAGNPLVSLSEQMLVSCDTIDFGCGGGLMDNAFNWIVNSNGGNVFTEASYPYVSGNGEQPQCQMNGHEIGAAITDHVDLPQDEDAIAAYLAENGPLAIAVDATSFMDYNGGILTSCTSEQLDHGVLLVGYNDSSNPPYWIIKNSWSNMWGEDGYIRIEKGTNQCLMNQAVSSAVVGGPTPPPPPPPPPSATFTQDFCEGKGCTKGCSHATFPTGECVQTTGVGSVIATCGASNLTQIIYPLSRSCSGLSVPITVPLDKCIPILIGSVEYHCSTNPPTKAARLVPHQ

In the case of `COc1cc(OC)c(N(C)C(=O)c2cc3c(s2)-c2ccccc2S(=O)(=O)C3)cc1Cl`, the inhibition in assay [1] amounted to 6.4%; in assay [2] it was 20.7%; in assay [3] it was 38.1%; in assay [4], 57.9%.

For the compound `O=C(Nc1cccc(-c2nc3ccccc3[nH]2)c1)c1cccc(NC(=O)c2ccco2)c1`, the inhibition in assay [1] is 96.7%; in assay [2], 40.1%; in assay [3], 94.7%; in assay [4], 53.9%.

`O=C(Nc1ccc(-c2nc3ccccc3[nH]2)cc1)c1ccc(Cl)c(Cl)c1`: the inhibition in assay [1] was 17.4%; in assay [2], 42.8%; in assay [3], 86.9%; in assay [4], 18.3%.

`COc1ccccc1C(=O)ON=C(N)Cc1cccc2ccccc12`: the inhibition in assay [1] turned out to be 32%; in assay [2], 1.4%; in assay [3], 54.9%; in assay [4], 54.3%.

With `O=C(NC1CCN(Cc2ccccc2)CC1)c1cc(C(=O)NC2CCN(Cc3ccccc3)CC2)cc(C(=O)NC2CCN(Cc3ccccc3)CC2)c1`, the inhibition in assay [1] was 41%; in assay [2], 45.4%; in assay [3], 60.5%; in assay [4], 49.2%.

Take `O=C(O)C1Cc2c([nH]c3ccccc23)C(c2ccc(Cl)cc2Cl)N1` (centres undefined): the inhibition worked out at 5% in assay [1], 0.7% in assay [2], 9.5% in assay [3] and 78.6% in assay [4].

For the compound `COc1ccc(CNC(=O)c2cc3c(=O)n4ccccc4nc3n(CCc3ccccc3)c2=N)cc1`, the inhibition in assay [1] was 45.7%; in assay [2], 43.5%; in assay [3], 69.9%; in assay [4] it was 66.9%.

With `CCOc1ccc(C2N(C)c3ccccc3N2C)cc1`, the inhibition in assay [1] turned out to be 21.8%; in assay [2], 30.3%; in assay [3], 48.3%; in assay [4] it was 57.7%.

For `COc1ccc(/C=C2/SC(=Nc3ccccc3)NC2=O)cc1`, the inhibition stood at 43.1% in assay [1], 35.6% in assay [2], 73.8% in assay [3] and 70.5% in assay [4].

Regarding `COc1ccc(-c2nc3cc(Cc4ccc5[nH]c(-c6ccc(OC)cc6)nc5c4)ccc3[nH]2)cc1`, the inhibition was 100% in assay [1], 98.6% in assay [2], 79.9% in assay [3] and 98.7% in assay [4].

On to `CCCc1c(CC)c(=N)c2ccccc2n1C`, for which the inhibition in assay [1] turned out to be 21.5%; in assay [2], 29.4%; in assay [3], 54.8%; in assay [4], 59.5%.

In the case of `Cc1ccccc1OCCSc1nc2ccc(NC(=O)c3ccccc3)cc2s1`, the inhibition was found to be 52.3% in assay [1], 48.3% in assay [2], 76.7% in assay [3] and 59% in assay [4].

As to `CN(N=O)C1=C(NC2CCCCC2)C(=O)c2ccccc2C1=O`, the inhibition came to 34.8% in assay [1], 38.7% in assay [2], 68.2% in assay [3] and 39.5% in assay [4].

Regarding `Cc1ccc(N2C(=O)C3C(C2=O)C2(c4ccccc4)C(=O)C3(c3ccccc3)C(c3ccccc3)=C2c2ccccc2)cc1` (centres undefined), the inhibition in assay [1] turned out to be 9.2%; in assay [2], 22.3%; in assay [3], 33.6%; in assay [4], 56.3%.

In the case of `CCCCCC(=O)N1c2ccccc2N=C2CC(c3ccc(OC)c(OC)c3)CC(O)=C2C1c1ccc(C(F)(F)F)cc1` (centres undefined), the inhibition stood at 17% in assay [1], 26.7% in assay [2], 50.7% in assay [3] and 46.4% in assay [4].

Regarding `COc1nc(Nc2ccc(C(C)C)cc2)nc(OC)n1`, the inhibition in assay [1] was found to be 16.8%; in assay [2] it was 25.9%; in assay [3], 44.2%; in assay [4], 53.8%.

In the case of `CCCCCn1c(=N)n(CC(O)COc2cccc(C)c2)c2ccccc21` (centres undefined), the inhibition is 55.2% in assay [1], 40.2% in assay [2], 87.2% in assay [3] and 69.9% in assay [4].

For `Clc1ccc2[nH]c3c(NCCCN4CCOCC4)ncnc3c2c1`, the inhibition in assay [1] was determined as 67%; in assay [2], 48.9%; in assay [3], 62.5%; in assay [4] it was 72.9%.

With `Nc1ccc(-c2nc3cc(Oc4ccc(Oc5ccc6[nH]c(-c7ccc(N)cc7)nc6c5)cc4)ccc3[nH]2)cc1`, the inhibition in assay [1] was 88.6%; in assay [2] it was 13.3%; in assay [3], 91.5%; in assay [4], 78.2%.

In the case of `Fc1ccc2[nH]c3c(NCCCN4CCOCC4)ncnc3c2c1`, the inhibition was found to be 50.7% in assay [1], 17.6% in assay [2], 63.9% in assay [3] and 41.6% in assay [4].

On to `COc1ccc(/C=C2/SC(Nc3ccc(F)cc3)=NC2=O)c(OC)c1`, for which the inhibition in assay [1] came out at 29.3%; in assay [2] it was 21.4%; in assay [3], 54.4%; in assay [4] it was 54.8%.

Take `COc1ccc(NC(=O)C2c3ccccc3C(=O)N(CC(C)C)C2c2cccs2)cc1` (centres undefined): the inhibition worked out at 3.3% in assay [1], 0.1% in assay [2], 0% in assay [3] and 78.7% in assay [4].

With `CCC(C)NCC(O)(c1ccc(Cl)cc1)c1ccc(Cl)cc1` (centres undefined), the inhibition came out at 32% in assay [1], 29.1% in assay [2], 67.2% in assay [3] and 80.9% in assay [4].

In the case of `COCCN(C(=O)Cc1cccs1)C(C(=O)NCc1ccc(OC)cc1)c1ccc(C(C)C)cc1` (centres undefined), the inhibition came to 40.6% in assay [1], 38.5% in assay [2], 67.5% in assay [3] and 86.7% in assay [4].

Consider `COc1ccc(OC)c(C2C3=C(CC(C)(C)CC3=O)N(c3ccc(Cl)c(Cl)c3)C3=C2C(=O)CC(C)(C)C3)c1`, for which the inhibition in assay [1] worked out at 28.5%; in assay [2], 16.6%; in assay [3], 72%; in assay [4], 53.3%.

In the case of `CCOc1ccccc1CNC(=O)C1c2ccccc2C(=O)N(CC(C)C)C1c1cccs1` (centres undefined), the inhibition in assay [1] was 45.6%; in assay [2], 34.3%; in assay [3], 55.7%; in assay [4] it was 71.4%.

With `O=C(Nc1ccc(-c2nc3cc(NC(=O)c4ccc(Cl)cc4)ccc3[nH]2)cc1)c1ccc(Cl)cc1`, the inhibition in assay [1] was 15%; in assay [2] it was 4.6%; in assay [3] it was 35.3%; in assay [4], 56.1%.

Consider `COc1cccc(C(=O)NC(c2ccc(C)cc2)c2cc(Cl)c3cccnc3c2O)c1` (centres undefined), for which the inhibition in assay [1] is 8.7%; in assay [2], 31.4%; in assay [3], 54.5%; in assay [4] it was 43.9%.

For `CCOC(=O)c1cnc2ccc(CC)cc2c1O`, the inhibition in assay [1] came out at 6%; in assay [2] it was 0%; in assay [3] it was 5.8%; in assay [4], 52.4%.

With `Oc1ccc(C(=C(Cl)Cl)c2ccc(O)cc2)cc1`, the inhibition in assay [1] is 31.1%; in assay [2], 22.6%; in assay [3] it was 60.5%; in assay [4] it was 62.1%.

`Cn1c(=O)c2cc(C(=O)NCCCN3CCCCCC3)sc2c2ccccc21`: the inhibition in assay [1] was found to be 22.9%; in assay [2], 22.4%; in assay [3] it was 50.5%; in assay [4] it was 41.3%.

With `O=C1c2ccccc2-c2nnc(-c3ccc(Br)cc3)cc21`, the inhibition in assay [1] amounted to 47.8%; in assay [2], 32.7%; in assay [3], 96.3%; in assay [4] it was 68.8%.

On to `CC(C)OCc1cc(CN2CCN(c3cccc(Cl)c3)CC2)c(O)c2ncccc12`, for which the inhibition in assay [1] was 49%; in assay [2], 8.3%; in assay [3], 98.2%; in assay [4] it was 83.7%.

As to `CCc1ccc(Nc2cc(C)c3ccc(O)cc3n2)cc1`, the inhibition in assay [1] came out at 32.8%; in assay [2], 36.5%; in assay [3], 55%; in assay [4], 38.1%.

On to `CCN(CC)CCNc1ncnc2c1[nH]c1ccc(Br)cc12`, for which the inhibition in assay [1] came out at 57%; in assay [2], 27.5%; in assay [3], 28.5%; in assay [4], 2.7%.

As for `COc1cc(C(=O)ON=C(N)Cc2cccc3ccccc23)cc(OC)c1OC`, the inhibition in assay [1] was determined as 14%; in assay [2], 0%; in assay [3] it was 51.1%; in assay [4], 46.8%.

In the case of `CCCOCc1cc(CN2CCN(c3cccc(Cl)c3)CC2)c(O)c2ncccc12`, the inhibition in assay [1] was determined as 37.1%; in assay [2], 36.4%; in assay [3], 75.3%; in assay [4], 87.6%.

For the compound `CC(O)(c1ccc(Cl)cc1)C(CN1CCCCC1)c1ccccc1` (centres undefined), the inhibition worked out at 11.9% in assay [1], 13.9% in assay [2], 54.1% in assay [3] and 50.4% in assay [4].

For `CCOc1cc(CNC(C)C(O)c2ccccc2)cc(Cl)c1OCC` (centres undefined), the inhibition was determined as 21.7% in assay [1], 32.9% in assay [2], 46.8% in assay [3] and 61.8% in assay [4].

For the compound `CCCCCCc1cc2cc(-c3csc(/C=C/c4ccccc4)n3)c(=O)oc2cc1O`, the inhibition is 8.9% in assay [1], 28.6% in assay [2], 38.3% in assay [3] and 51.2% in assay [4].

For `Cc1ccc(Nc2nc(-c3ccccn3)cs2)cc1`, the inhibition in assay [1] stood at 17.3%; in assay [2], 4.7%; in assay [3] it was 19.8%; in assay [4], 80.9%.

Broadly, the inhibition is the relative decrease from the control value, in per cent.
